This passage reports Tlag, Activity and LD50 results from ChEMBL document CHEMBL1137677, “Synthesis, pharmacological screening, quantum chemical and in vitro permeability studies of N-Mannich bases of benzimidazoles through bovine cornea” (Eur J Med Chem, 2009).

The nature of series [1]: Apparent permeability across bovine cornea assessed as lag time of permeation by UV-visible spectrophotometer. The settings on record: cattle. It is filed as ADME, tissue-based, Bos taurus. In a few lines: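 Fresh bovine cornea, taken within 1 h of sacrifice with lens and iris removed, was mounted in a side-by-side perfusion cell. Donor held 7 mL of drug in 0.01 M methanolic phosphate buffer, pH 7. Receptor was sampled 1 mL every 15 min for 3 h and replaced with buffer pre-equilibrated at 37 °C. Drug was quantified by UV-vis absorbance. Lag time is the time to reach a steady concentration gradient across the membrane.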

Series [2] concerns Mus musculus. Kind of series: Analgesic activity in Wistar albino mouse assessed as protection against acetic acid-induced writhing at 20 mg/kg, po administered 30 mins prior to acetic acid challenge measured after 30 mins. It is filed as functional. In short, it runs like this:
(§1)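 Wistar albino mice of either sex were dosed orally by gavage with a suspension in 1% carboxymethyl cellulose, 30 min before the writhing agent (0.6% v/v aqueous acetic acid, 1 mL/100 g). Writhings were counted over 30 min and expressed as percentage protection. Significance was tested by Student's t-test.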
Background: In writhing tests, fewer writhes than in controls are read as antinociception.

Series [3] deals with Rattus norvegicus. Kind of series: Antiinflammatory activity in Wistar albino rat assessed as reduction in formalin-induced paw edema volume at 40 mg/kg, po administered 30 mins prior to formalin challenge measured after 120 mins by plethysmography. It is filed as functional. More on the design: scale not given: the % may be the effect or the level left. In short, it runs like this: (§2)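 Wistar albino rats received the compound orally as a suspension in 1% carboxymethyl cellulose, 30 min before subplantar formalin (0.1 mL of 1% w/v). Paw volume was read by plethysmography at 30, 60, 90 and 120 min after formalin and expressed as % reduction of edema. Significance was tested by Student's t-test.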

Series [4] has as its system Rattus norvegicus. Nature of the series: Antiinflammatory activity in Wistar albino rat assessed as reduction in formalin-induced paw edema volume at 40 mg/kg, po administered 30 mins prior to formalin challenge measured after 90 mins by plethysmography. The format is functional. The arrangement: scale not given: the % may be the effect or the level left. In short, it runs like this: as §2

The subject of series [5] is Mus musculus. Nature of the series: Analgesic activity in Wistar albino mouse assessed as protection against acetic acid-induced writhing at 40 mg/kg, po administered 30 mins prior to acetic acid challenge measured after 30 mins. It is filed as functional. In short, it runs like this: as §1
The nature of series [6]: Acute toxicity in po dosed Wistar albino mouse assessed as mortality after 24 hrs by Karber's arithmetical method. It is filed as organism-based. The settings on record: in vivo. In a few lines:
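Wistar albino mice of either sex, six per group; compounds given orally by gavage as suspension in 1% carboxymethyl cellulose at 100, 200, 400, 800 or 1000 mg/kg. Mortality recorded over 24 h; LD50 calculated by Karber's arithmetical method.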

The subject of series [7] is Rattus norvegicus. Nature of the series: Antiinflammatory activity in Wistar albino rat assessed as reduction in formalin-induced paw edema volume at 40 mg/kg, po administered 30 mins prior to formalin challenge measured after 60 mins by plethysmography. It is filed as functional. More on the design: scale not given: the % may be the effect or the level left. In a few lines:
as §2

In series [8] the test system is Rattus norvegicus. Kind of series: Antiinflammatory activity in Wistar albino rat assessed as reduction in formalin-induced paw edema volume at 40 mg/kg, po administered 30 mins prior to formalin challenge measured after 30 mins by plethysmography. The format is functional. More on the design: scale not given: the % may be the effect or the level left. In a few lines: as §2

Series [9] relates to Mus musculus. Kind of series: Analgesic activity in Wistar albino mouse assessed as protection against acetic acid-induced writhing at 100 mg/kg, po administered 30 mins prior to acetic acid challenge measured after 30 mins. The format is functional. In a few lines: as §1
The subject of series [10] is Mus musculus. Kind of series: Analgesic activity in Wistar albino mouse assessed as protection against acetic acid-induced writhing at 200 mg/kg, po administered 30 mins prior to acetic acid challenge measured after 30 mins. The format is functional. In a few lines: as §1
Series [11] relates to Rattus norvegicus. Nature of the series: Antiinflammatory activity in Wistar albino rat assessed as reduction in formalin-induced paw edema volume at 200 mg/kg, po administered 30 mins prior to formalin challenge measured after 60 mins by plethysmography. It is filed as functional. More on the design: scale not given: the % may be the effect or the level left. In a few lines: as §2

Series [12] concerns Rattus norvegicus. Nature of the series: Antiinflammatory activity in Wistar albino rat assessed as reduction in formalin-induced paw edema volume at 200 mg/kg, po administered 30 mins prior to formalin challenge measured after 120 mins by plethysmography. It is filed as functional. More on the design: scale not given: the % may be the effect or the level left. In short, it runs like this: as §2

In series [13] the test system is Rattus norvegicus. Kind of series: Antiinflammatory activity in Wistar albino rat assessed as reduction in formalin-induced paw edema volume at 200 mg/kg, po administered 30 mins prior to formalin challenge measured after 90 mins by plethysmography. It is filed as functional. The arrangement: scale not given: the % may be the effect or the level left. In short, it runs like this:
as §2

For series [14], the system named is Rattus norvegicus. Kind of series: Antiinflammatory activity in Wistar albino rat assessed as reduction in formalin-induced paw edema volume at 200 mg/kg, po administered 30 mins prior to formalin challenge measured after 30 mins by plethysmography. The arrangement: scale not given: the % may be the effect or the level left. It is filed as functional. In a few lines:
as §2

Series [15] has as its system Rattus norvegicus. Kind of series: Antiinflammatory activity in Wistar albino rat assessed as reduction in formalin-induced paw edema volume at 50 mg/kg, po administered 30 mins prior to formalin challenge measured after 120 mins by plethysmography. The format is functional. The arrangement: scale not given: the % may be the effect or the level left. In a few lines: (§3)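 Standard-drug arm, given orally to Wistar albino rats 30 min before subplantar formalin (0.1 mL of 1% w/v). Paw volumes were measured by plethysmography at 30, 60, 90 and 120 min post-formalin and expressed as % reduction of edema.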

The test system of series [16] is Rattus norvegicus. Nature of the series: Antiinflammatory activity in Wistar albino rat assessed as reduction in formalin-induced paw edema volume at 50 mg/kg, po administered 30 mins prior to formalin challenge measured after 60 mins by plethysmography. The arrangement: scale not given: the % may be the effect or the level left. The format is functional. In a few lines: as §3

The test system of series [17] is Rattus norvegicus. Kind of series: Antiinflammatory activity in Wistar albino rat assessed as reduction in formalin-induced paw edema volume at 50 mg/kg, po administered 30 mins prior to formalin challenge measured after 30 mins by plethysmography. The format is functional. More on the design: scale not given: the % may be the effect or the level left. In short, it runs like this:
as §3

In series [18] the test system is Rattus norvegicus. Kind of series: Antiinflammatory activity in Wistar albino rat assessed as reduction in formalin-induced paw edema volume at 50 mg/kg, po administered 30 mins prior to formalin challenge measured after 90 mins by plethysmography. The arrangement: scale not given: the % may be the effect or the level left. It is filed as functional. In a few lines: as §3

Take `Cc1nc2ccccc2[nH]1`: in [1], the Tlag is 11.68 min.

Take `C(=C\c1nc2ccccc2[nH]1)/c1ccccc1`: the Tlag in series [1] worked out at 9.57 min.

The term LD50 denotes the dose expected to kill half of the subjects tested. With `C(=C\c1nc2ccccc2n1CN1CCCCC1)/c1ccccc1`, the Activity was determined as 29.56% in the series with Mus musculus [2]; 62% in the series on Rattus norvegicus [3]; 59% in the series on Rattus norvegicus [4]; 43.8% in the series on Mus musculus [5]; 56% in the series with Rattus norvegicus [7]; 48% with Rattus norvegicus [8]. For the same compound, the Tlag in series [1] is recorded as 4.51 min. Moreover, the LD50 at 24 h in series [6] was found to be 180 mg/kg.

`CN(C)Cn1cnc2ccccc21`: the Activity with Mus musculus [9] is 25.87%; in the series with Mus musculus [10], 31.4%; in the series with Rattus norvegicus [11], 51%; in the series with Rattus norvegicus [12], 53%; in the series with Rattus norvegicus [13], 64%; in the series with Rattus norvegicus [14] it was 48%. Besides, the Tlag in series [1] is 15.31 min. In addition, in series [6], the LD50 at 24 h is greater than 1000 mg/kg.

Take `CCN(CC)Cn1c(/C=C/c2ccccc2)nc2ccccc21`: the Activity with Mus musculus [2] is 32.2%; with Rattus norvegicus [3] it was 56%; in the series on Rattus norvegicus [4] it was 51%; with Mus musculus [5], 47.49%; in the series with Rattus norvegicus [7] it was 50%; with Rattus norvegicus [8] it was 20%. Further, in [1], the Tlag turned out to be 4.9 min. Further, in series [6], the LD50 at 24 h was found to be 175 mg/kg.

For `CCN(CC)Cn1cnc2ccccc21`, the Activity came to 11.35% with Mus musculus [9]; 43.8% with Mus musculus [10]; 59% in the series on Rattus norvegicus [11]; 61% with Rattus norvegicus [12]; 63% with Rattus norvegicus [13]; 28% with Rattus norvegicus [14]. The Tlag in series [1] is 16.79 min. Besides, in series [6], the LD50 at 24 h was greater than 1000 mg/kg.

With `C(=C\c1nc2ccccc2n1CN1CCOCC1)/c1ccccc1`, the Activity is on record as 20.58% with Mus musculus [2]; 70% with Rattus norvegicus [3]; 74% in the series on Rattus norvegicus [4]; 27.45% with Mus musculus [5]; 59% in the series with Rattus norvegicus [7]; 52% with Rattus norvegicus [8]. In series [1], the Tlag stood at 7.33 min. Moreover, the LD50 at 24 h in [6] came out at 200 mg/kg.

As to `CC(=O)Nc1ccc(O)cc1` [ACETAMINOPHEN], in the series with Mus musculus [9], the Activity stood at 47.76%. For the same compound, in series [1], the Tlag is 1.55 min.

On to `c1ccc2[nH]cnc2c1` [BENZIMIDAZOLE], for which the Tlag in series [1] worked out at 18.81 min.

In the case of `O=C(O)Cc1ccccc1Nc1c(Cl)cccc1Cl` [DICLOFENAC], the Activity in the series on Rattus norvegicus [15] came to 65%; in the series with Rattus norvegicus [16], 65%; in the series with Rattus norvegicus [17], 48%; in the series with Rattus norvegicus [18], 64%. The Tlag in [1] is on record as 3.36 min.
